This note sets out measurements from ChEMBL document CHEMBL1132646, “Synthesis and evaluation of new sulfur-containing L-arginine-derived inhibitors of nitric oxide synthase” (J Med Chem, 1999).

Molecules are shown by their SMILES.

One test concerns the target T1, Nitric oxide synthase 3 (Homo sapiens, UniProt P29474).
T1 sequence (P29474 whole entry): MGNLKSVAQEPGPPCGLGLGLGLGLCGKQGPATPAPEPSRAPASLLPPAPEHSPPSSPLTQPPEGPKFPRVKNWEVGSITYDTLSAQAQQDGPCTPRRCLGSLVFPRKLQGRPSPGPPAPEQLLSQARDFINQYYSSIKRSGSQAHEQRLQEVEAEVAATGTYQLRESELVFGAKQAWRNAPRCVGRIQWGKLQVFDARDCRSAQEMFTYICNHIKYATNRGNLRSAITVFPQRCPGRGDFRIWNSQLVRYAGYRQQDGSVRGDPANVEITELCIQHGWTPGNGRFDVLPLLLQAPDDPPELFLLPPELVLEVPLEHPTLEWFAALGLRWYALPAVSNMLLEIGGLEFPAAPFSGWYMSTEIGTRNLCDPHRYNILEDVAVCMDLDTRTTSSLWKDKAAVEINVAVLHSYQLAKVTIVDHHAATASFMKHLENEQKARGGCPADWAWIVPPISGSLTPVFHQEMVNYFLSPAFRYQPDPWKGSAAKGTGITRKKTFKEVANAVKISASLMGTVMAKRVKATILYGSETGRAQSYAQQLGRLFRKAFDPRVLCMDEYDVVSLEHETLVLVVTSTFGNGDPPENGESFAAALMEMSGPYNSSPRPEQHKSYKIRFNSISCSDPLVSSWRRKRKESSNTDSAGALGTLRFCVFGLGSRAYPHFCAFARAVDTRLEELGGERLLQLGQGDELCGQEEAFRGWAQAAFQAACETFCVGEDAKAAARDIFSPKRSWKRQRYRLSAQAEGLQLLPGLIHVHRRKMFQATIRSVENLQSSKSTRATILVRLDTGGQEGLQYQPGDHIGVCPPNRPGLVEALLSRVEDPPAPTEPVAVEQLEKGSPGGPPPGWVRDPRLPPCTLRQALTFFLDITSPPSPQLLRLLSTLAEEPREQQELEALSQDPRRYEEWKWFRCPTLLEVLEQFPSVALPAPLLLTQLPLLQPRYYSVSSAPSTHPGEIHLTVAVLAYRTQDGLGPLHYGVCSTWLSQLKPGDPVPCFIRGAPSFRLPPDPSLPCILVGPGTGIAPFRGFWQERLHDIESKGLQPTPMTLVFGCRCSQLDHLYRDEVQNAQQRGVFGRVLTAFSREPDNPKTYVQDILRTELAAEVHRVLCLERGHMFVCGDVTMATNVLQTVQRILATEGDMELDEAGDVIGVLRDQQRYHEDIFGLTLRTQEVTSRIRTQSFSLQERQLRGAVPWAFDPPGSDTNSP
Description: Inhibitory concentration against mammalian endothelial nitric oxide synthase (eNOS). A digest of the protocol: (§1)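 Citrulline formation: 20 mM HEPES pH 7.4, 50 μM L-arginine with 0.05 μCi [14C]-L-arginine, 4 μM FAD/FMN/H4B, 1 mM DTT, 1 mg/mL BSA, varied inhibitor; nNOS 12.5 nM, eNOS 25 nM (both plus 1 mM CaCl2, 15 μg/mL calmodulin), iNOS 2.5 nM (mouse, His6-tagged). Initiated with NADPH, 10 min room temperature, stopped pH 5.5 EDTA; [14C]-citrulline separated on Dowex cation exchange, scintillation counted; duplicate.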

Test [1] addresses T2, Nitric oxide synthase, inducible (Mus musculus, UniProt P29477).
T2 sequence (P29477 whole entry): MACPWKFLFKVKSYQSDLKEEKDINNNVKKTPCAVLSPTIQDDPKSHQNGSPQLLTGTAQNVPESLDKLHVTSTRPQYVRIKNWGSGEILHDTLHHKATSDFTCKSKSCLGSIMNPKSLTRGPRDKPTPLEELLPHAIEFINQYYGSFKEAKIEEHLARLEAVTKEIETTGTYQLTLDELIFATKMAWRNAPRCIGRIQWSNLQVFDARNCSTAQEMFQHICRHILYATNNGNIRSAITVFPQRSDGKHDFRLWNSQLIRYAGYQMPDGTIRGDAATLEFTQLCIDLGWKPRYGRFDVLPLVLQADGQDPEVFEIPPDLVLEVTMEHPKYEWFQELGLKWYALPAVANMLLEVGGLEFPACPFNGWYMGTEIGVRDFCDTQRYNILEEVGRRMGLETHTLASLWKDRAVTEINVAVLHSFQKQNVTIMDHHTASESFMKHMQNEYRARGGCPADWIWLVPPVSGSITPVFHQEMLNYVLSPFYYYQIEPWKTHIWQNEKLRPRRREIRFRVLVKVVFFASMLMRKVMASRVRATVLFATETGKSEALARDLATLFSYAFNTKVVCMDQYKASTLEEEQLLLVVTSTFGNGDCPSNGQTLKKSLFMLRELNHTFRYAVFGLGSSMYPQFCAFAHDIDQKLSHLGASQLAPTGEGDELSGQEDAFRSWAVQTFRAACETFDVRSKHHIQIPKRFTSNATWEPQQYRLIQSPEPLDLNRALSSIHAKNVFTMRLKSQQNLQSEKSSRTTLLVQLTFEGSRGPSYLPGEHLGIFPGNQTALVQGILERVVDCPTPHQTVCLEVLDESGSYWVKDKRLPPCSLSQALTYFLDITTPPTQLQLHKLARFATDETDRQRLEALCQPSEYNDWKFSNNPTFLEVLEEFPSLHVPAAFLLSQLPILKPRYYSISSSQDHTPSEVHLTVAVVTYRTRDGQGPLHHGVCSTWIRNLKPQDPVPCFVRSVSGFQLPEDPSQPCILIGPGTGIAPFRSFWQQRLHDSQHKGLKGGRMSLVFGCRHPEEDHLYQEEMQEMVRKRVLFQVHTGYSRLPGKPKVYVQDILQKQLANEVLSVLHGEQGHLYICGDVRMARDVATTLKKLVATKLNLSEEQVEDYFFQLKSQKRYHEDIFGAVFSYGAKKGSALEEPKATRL
Description: Inhibitory concentration against mouse inducible nitric oxide synthase (iNOS). A digest of the protocol: as §1

The next test deals with Nitric oxide synthase 1 (Homo sapiens, UniProt P29475). Nature of the test: Inhibitory concentration against mammalian Neuronal nitric oxide synthase (nNOS). A digest of the protocol: as §1
Chain of Nitric oxide synthase 1 (P29475 whole entry): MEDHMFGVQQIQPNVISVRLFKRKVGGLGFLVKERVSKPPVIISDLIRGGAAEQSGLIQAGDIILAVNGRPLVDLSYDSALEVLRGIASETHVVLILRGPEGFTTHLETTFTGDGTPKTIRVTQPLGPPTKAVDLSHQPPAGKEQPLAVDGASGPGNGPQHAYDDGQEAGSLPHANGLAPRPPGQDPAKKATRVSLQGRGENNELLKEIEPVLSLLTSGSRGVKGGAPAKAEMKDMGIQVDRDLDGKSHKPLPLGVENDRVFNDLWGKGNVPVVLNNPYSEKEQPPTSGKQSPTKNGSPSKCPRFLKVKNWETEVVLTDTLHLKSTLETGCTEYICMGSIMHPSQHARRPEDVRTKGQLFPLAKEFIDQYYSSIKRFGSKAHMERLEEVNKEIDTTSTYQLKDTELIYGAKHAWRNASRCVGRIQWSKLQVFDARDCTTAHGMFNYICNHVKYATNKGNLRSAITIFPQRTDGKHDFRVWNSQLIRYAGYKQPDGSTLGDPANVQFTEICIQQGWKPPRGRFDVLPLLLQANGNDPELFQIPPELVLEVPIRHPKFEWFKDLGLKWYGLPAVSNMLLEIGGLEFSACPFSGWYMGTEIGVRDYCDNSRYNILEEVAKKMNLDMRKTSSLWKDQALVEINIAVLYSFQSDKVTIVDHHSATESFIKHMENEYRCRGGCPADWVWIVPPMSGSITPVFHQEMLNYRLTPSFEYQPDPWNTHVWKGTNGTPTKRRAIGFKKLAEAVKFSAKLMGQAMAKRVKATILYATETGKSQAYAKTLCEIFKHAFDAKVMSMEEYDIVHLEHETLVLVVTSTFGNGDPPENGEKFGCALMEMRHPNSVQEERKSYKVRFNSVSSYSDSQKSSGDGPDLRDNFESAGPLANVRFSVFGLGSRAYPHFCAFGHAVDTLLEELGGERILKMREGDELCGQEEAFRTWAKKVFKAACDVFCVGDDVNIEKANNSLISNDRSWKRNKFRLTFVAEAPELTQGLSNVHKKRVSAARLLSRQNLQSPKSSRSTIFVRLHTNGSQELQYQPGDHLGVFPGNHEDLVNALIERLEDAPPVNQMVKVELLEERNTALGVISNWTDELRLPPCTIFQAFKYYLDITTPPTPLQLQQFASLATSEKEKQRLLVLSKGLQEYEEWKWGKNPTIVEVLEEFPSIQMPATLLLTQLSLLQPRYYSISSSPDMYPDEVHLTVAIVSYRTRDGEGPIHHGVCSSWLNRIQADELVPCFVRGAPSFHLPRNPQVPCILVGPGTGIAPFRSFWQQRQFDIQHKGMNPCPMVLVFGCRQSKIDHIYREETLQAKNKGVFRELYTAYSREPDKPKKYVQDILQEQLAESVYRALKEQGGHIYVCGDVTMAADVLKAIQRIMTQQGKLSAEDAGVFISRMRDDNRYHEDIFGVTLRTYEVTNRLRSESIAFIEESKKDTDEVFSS
The target in test [2] is T2, Nitric oxide synthase, inducible. Nature of the test: Effective concentration against NADPH oxidase activity of iNOS. A digest of the protocol:
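Mouse His6-tagged iNOS (E. coli BL21-DE3 expressed, Ni-NTA purified), 0.5 μM, in 40 mM HEPES pH 7.4 with 0.3 mM DTT, 4 μM each FAD/FMN/H4B, 10 units/mL catalase and SOD, varied analogue concentrations; started with 0.1 mM NADPH. NADPH oxidation rate followed as absorbance drop at 340 nm, 37 °C, triplicate; EC50 for decreased oxidase activity.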

Consider `CS/C(=N/N)NCCC[C@H](N)C(=O)O`, for which the IC50 (usually the concentration that inhibits the measured activity by half) at Nitric oxide synthase 3 came out at 752 µM; in test [1], 320 µM; against Nitric oxide synthase 1 it was 327 µM. The Ki – broadly, the equilibrium dissociation constant of an inhibitor or competing ligand from its target – in test [1] was determined as 58 µM. Moreover, the EC50 (as a rule, the concentration needed to bring the measured effect to its halfway point) in test [2] was found to be 180 µM.

For the molecule `NNC(=S)NCCC[C@H](N)C(=O)O`, the figures for the IC50 (at Nitric oxide synthase 3; in test [1]; against Nitric oxide synthase 1) were 3060 µM, 3710 µM and 1620 µM, respectively. The same molecule had a Ki in test [1] of 202 µM. This molecule showed an EC50 in test [2] of 190 µM.

For `CS/C(=N/O)NCCC[C@H](N)C(=O)O`, the values for the IC50 (against Nitric oxide synthase 3; in test [1]; on Nitric oxide synthase 1) were 19.7 µM, 13 µM and 6.7 µM, respectively. In test [1], affinity was put at a Ki of 7 µM. In test [2], this molecule came in with an EC50 of 6.6 µM.
